Measured values as given in ChEMBL document CHEMBL3877303 (J Med Chem, 2017).
Activity calls are given as the source filed them. The rule behind the calls is not given here.

Experiments:
[1] = target: BCR/ABL p210 fusion protein (Homo sapiens, UniProt A1Z199); assay: Inhibition of human BCR/ABL p210 fusion protein expressed in BAF3 cells assessed as growth inhibition measured after 72 hrs by CellTiter-Glo or CCK8 assay; assay type: cell-based
Outline: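 Seeded at 1 to 2.5×10^4 cells/mL with various compound concentrations, 72 h. Viability read by CellTiter-Glo luminescence or CCK-8 absorbance (450/655 nm), normalized to DMSO control, GI50 from curve fit, triplicate testing.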

[2] = Growth inhibition of mouse BAF3 cells measured after 72 hrs by CellTiter-Glo or CCK8 assay; assay type: cell-based
Outline: (§1)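 Cells at 1 to 2.5×10^4 cells/mL were incubated with a range of compound concentrations for 72 h. Viability was read by CellTiter-Glo luminescence or CCK-8 absorbance (450/655 nm) and normalized to DMSO control. GI50 came from curve fitting, with triplicate testing.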

[3] = target: Tyrosine-protein kinase Blk (Homo sapiens, UniProt P51451); assay: Inhibition of Tel-fused BLK (unknown origin) expressed in BAF3 cells assessed as growth inhibition measured after 72 hrs by CellTiter-Glo or CCK8 assay; assay type: cell-based
Chain of Tyrosine-protein kinase Blk (P51451 2-505 limits assumed): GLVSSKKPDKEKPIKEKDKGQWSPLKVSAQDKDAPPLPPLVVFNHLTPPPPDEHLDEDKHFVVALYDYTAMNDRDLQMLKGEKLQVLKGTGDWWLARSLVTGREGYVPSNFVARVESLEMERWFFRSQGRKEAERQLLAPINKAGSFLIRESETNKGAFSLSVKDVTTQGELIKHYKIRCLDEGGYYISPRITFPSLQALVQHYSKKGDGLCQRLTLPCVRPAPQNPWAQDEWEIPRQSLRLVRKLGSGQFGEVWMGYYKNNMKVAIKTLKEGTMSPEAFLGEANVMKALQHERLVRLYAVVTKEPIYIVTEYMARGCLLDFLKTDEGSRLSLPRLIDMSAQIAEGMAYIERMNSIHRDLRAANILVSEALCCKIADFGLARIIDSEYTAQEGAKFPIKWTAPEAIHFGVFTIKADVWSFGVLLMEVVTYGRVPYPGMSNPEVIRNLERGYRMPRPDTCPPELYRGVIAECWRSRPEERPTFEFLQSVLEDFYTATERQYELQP
Outline: (§2)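 BaF3 lines were made by retroviral transduction with kinase-fusion MSCV vectors packaged in HEK293T cells. Cells were selected with puromycin for 48 h, then selected again without IL-3 so growth depends on the introduced kinase. […] They were seeded at 1 to 2.5×10^4 cells/mL with compound dilutions and incubated 72 h. Viability was read by CellTiter-Glo luminescence or CCK-8 absorbance (450/655 nm), normalized to DMSO control; GI50 was curve-fitted from triplicate tests.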

[4] = target: T1, Discoidin domain-containing receptor 2 (Homo sapiens) (UniProt Q16832); assay: Inhibition of BCR-fused DDR2 (unknown origin) expressed in BAF3 cells assessed as growth inhibition measured after 72 hrs by CellTiter-Glo or CCK8 assay; assay type: cell-based; outline: as §2
T1 sequence (whole entry): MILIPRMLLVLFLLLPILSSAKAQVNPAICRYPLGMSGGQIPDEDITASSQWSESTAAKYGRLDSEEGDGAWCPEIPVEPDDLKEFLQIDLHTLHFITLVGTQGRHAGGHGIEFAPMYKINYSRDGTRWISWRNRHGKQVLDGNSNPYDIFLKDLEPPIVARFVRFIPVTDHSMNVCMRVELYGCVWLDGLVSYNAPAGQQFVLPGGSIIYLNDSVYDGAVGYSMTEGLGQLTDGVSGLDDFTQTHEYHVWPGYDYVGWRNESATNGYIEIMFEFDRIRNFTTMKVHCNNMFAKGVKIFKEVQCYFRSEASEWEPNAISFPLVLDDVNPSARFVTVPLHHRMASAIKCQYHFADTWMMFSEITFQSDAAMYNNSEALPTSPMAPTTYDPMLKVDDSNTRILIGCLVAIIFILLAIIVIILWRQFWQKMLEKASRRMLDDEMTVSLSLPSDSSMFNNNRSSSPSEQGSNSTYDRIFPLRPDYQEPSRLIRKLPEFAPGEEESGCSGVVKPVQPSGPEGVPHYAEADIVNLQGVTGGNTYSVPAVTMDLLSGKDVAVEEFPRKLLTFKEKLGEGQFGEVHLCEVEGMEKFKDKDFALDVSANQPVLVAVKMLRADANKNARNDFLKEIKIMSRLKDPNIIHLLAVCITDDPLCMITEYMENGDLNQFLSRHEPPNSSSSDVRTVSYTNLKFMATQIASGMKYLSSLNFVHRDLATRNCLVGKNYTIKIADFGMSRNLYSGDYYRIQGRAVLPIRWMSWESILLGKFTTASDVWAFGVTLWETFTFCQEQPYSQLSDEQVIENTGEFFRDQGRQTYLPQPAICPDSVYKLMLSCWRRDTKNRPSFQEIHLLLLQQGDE

[5] = target: Vascular endothelial growth factor receptor 2 (Homo sapiens) (UniProt P35968); assay: Inhibition of Tel-fused VEGFR2 (unknown origin) expressed in BAF3 cells assessed as growth inhibition measured after 72 hrs by CellTiter-Glo or CCK8 assay; assay type: cell-based; outline: as §2
Chain of Vascular endothelial growth factor receptor 2 (Homo sapiens) (P35968 whole entry, the tested form may be a part): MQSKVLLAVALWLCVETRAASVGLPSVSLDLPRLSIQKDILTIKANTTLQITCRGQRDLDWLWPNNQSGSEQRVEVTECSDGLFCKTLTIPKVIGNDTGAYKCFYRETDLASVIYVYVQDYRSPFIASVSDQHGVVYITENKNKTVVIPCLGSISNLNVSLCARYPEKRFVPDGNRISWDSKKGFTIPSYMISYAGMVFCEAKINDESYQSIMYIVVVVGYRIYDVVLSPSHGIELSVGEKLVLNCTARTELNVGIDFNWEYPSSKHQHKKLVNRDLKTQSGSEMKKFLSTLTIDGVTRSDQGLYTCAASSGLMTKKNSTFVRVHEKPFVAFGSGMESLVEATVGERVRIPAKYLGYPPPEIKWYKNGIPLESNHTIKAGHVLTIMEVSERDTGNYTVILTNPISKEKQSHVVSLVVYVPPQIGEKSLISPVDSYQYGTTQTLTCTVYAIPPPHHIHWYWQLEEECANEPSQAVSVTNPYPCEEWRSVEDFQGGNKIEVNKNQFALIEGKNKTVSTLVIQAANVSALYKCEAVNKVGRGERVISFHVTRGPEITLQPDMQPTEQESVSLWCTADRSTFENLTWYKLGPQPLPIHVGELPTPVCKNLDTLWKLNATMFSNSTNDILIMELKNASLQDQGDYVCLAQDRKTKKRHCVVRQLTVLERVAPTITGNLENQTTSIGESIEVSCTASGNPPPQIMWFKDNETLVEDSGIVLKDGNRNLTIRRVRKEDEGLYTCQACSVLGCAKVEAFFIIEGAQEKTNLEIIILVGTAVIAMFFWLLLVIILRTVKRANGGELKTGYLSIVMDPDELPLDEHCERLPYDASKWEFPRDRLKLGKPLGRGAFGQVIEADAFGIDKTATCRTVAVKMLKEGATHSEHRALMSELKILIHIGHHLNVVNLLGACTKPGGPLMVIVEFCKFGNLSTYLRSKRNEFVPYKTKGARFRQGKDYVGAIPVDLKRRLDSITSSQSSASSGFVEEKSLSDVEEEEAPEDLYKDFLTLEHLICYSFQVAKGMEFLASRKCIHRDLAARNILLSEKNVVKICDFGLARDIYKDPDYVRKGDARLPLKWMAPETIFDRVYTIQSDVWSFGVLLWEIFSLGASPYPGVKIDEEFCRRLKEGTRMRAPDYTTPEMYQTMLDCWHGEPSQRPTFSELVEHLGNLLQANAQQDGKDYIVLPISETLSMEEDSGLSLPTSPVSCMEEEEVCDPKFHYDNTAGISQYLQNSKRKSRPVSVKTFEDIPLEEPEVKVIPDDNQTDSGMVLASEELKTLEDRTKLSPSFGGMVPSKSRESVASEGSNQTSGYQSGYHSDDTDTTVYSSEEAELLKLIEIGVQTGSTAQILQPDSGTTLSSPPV

[6] = Antiproliferative activity against human MEG01 cells measured after 72 hrs by CellTiter-Glo or CCK8 assay; assay type: functional; conditions: MEG-01, 72 h
[7] = Antiproliferative activity against human GISTT1 cells measured after 72 hrs by CellTiter-Glo or CCK8 assay; assay type: functional; conditions: GISTT1, 72 h; outline: as §1
[8] = Antiproliferative activity against human GIST882 cells measured after 72 hrs by CellTiter-Glo or CCK8 assay; assay type: functional; conditions: GIST882, 72 h; outline: as §1
[9] = Antiproliferative activity against human GIST48B cells measured after 72 hrs by CellTiter-Glo or CCK8 assay; assay type: functional; outline: as §1
[10] = Antiproliferative activity against human MV4-11 cells measured after 72 hrs by CellTiter-Glo or CCK8 assay; assay type: functional; conditions: MV4-11, 72 h; outline: as §1
[11] = Antiproliferative activity against human MOLM14 cells measured after 72 hrs by CellTiter-Glo or CCK8 assay; assay type: functional; conditions: MOLM-14, 72 h; outline: as §1
[12] = Antiproliferative activity against human U937 cells measured after 72 hrs by CellTiter-Glo or CCK8 assay; assay type: functional; conditions: U-937, 72 h; outline: as §1
[13] = Antiproliferative activity against human HL60 cells measured after 72 hrs by CellTiter-Glo or CCK8 assay; assay type: functional; conditions: HL-60, 72 h; outline: as §1
[14] = Antiproliferative activity against human Rec1 cells measured after 72 hrs by CellTiter-Glo or CCK8 assay; assay type: functional; conditions: Rec1, 72 h; outline: as §1
[15] = Antiproliferative activity against CHO cells measured after 72 hrs by CellTiter-Glo or CCK8 assay; assay type: cell-based, Cricetulus griseus; conditions: chinese hamster; outline: as §1
[16] = target: T2, Mast/stem cell growth factor receptor Kit (Homo sapiens, UniProt P10721); assay: Inhibition of c-KIT autophosphorylation at Y823 in human GISTT1 cells at 0.03 to 10 uM measured after 2 hrs by immunoblotting; assay type: cell-based
T2 sequence (P10721 whole entry): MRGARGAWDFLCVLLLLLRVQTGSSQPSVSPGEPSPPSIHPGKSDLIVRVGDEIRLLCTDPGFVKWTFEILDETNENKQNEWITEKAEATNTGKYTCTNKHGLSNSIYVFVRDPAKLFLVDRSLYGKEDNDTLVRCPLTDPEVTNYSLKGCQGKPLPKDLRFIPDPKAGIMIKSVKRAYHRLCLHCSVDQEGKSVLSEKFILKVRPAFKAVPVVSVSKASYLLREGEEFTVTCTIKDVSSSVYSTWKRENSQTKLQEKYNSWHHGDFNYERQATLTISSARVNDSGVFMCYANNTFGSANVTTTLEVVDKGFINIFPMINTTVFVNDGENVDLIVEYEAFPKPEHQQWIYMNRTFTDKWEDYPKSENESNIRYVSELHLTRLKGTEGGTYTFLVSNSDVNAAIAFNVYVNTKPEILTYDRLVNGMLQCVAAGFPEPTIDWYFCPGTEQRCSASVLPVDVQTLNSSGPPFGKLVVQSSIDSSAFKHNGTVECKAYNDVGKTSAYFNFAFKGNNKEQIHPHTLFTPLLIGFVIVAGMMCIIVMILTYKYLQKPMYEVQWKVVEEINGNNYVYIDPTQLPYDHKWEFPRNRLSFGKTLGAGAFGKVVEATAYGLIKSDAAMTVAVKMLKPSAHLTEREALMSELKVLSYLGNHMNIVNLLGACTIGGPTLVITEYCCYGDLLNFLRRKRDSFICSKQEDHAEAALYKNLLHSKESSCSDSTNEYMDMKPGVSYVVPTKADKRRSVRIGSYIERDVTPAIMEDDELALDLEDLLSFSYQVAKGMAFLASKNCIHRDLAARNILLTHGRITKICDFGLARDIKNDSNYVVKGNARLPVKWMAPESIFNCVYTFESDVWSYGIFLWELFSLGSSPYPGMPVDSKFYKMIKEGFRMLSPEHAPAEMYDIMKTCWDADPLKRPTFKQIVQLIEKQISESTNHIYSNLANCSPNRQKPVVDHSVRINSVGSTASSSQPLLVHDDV
Outline: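 After an ice-cold PBS wash, cells were lysed in RIPA buffer (50 mM Tris pH 8.0) with protease and phosphatase inhibitors, and protein was quantified by BCA. Lysates were run on SDS-PAGE, transferred to PVDF and blocked in 5% milk/TBST. Phospho- and total proteins were probed by immunoblot with ECL detection; β-actin served as loading control.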

[17] = Anticancer activity against human K562 cells xenografted in nu/nu mouse assessed as tumor growth inhibition at 100 mg/kg administered daily via oral gavage measured 28 days post compound treatment relative to vehicle-treated control; assay type: functional; conditions: 672 h, read-out: TGI
Outline: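 Female nu/nu mice received ten million K562 cells subcutaneously in the right flank, in PBS mixed 1:1 with Matrigel. Daily oral gavage began at 200-400 mm³ tumor size, with 4 or 5 mice per group. Dosing was 25, 50 or 100 mg/kg/d or vehicle (0.5% methylcellulose/0.4% Tween80) for 28 days. Body weight and tumor size were normalized to initial values, and final tumor weight was recorded. Data are mean ± SEM.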

[18] = target: T2, Mast/stem cell growth factor receptor Kit; conditions: 1 uM

Chain of BCR/ABL p210 fusion protein (A1Z199 1-97): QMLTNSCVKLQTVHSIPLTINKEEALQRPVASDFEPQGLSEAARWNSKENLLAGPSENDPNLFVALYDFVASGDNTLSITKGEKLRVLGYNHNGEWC

GI50 [1] [µM]	GI50 [3] [µM]	GI50 [4] [µM]	GI50 [5] [µM]	inhibition [16]	inhibition [18]	SMILES	GI50 at 72 h [2] [µM]	GI50 [6] [µM]	GI50 [7] [µM]	GI50 [8] [µM]	GI50 [9] [µM]	GI50 [10] [µM]	GI50 [11] [µM]	GI50 [12] [µM]	GI50 [13] [µM]	GI50 [14] [µM]	GI50 at 72 h [15] [µM]	inhibition in vivo at 100 mg/kg [17] [%]
0.033	0.658	6.08	0.035	Active	–	Cc1ccc(C(=O)N2CCC(Oc3cc(NC(=O)c4ccc(CN5CCN(C)CC5)c(C(F)(F)F)c4)ccc3C)CC2)cn1	> 10	0.02	0.023	0.095	3.96	8.14	8.49	5.73	7.34	3.47	> 10	66.8
–	> 10	> 10	> 10	–	Active	Cc1ccc(NC(=O)c2ccc(CN3CCN(C)CC3)cc2)cc1Nc1nccc(-c2cccnc2)n1 [IMATINIB]	> 10	–	0.008	0.014	> 10	> 10	> 10	> 10	> 10	> 10	> 10	31.9
